Assay results from ChEMBL document CHEMBL5257027 (Eur J Med Chem, 2016).

Key:
K562 [1] = assay: Antiproliferative activity against human K562 cells assessed as total growth inhibition; type: functional
Procedure, shortened: (§1)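 NCI five-dose testing across the 58-line panel gives GI50, TGI and LC50 for each line. Subpanel lines report mean GI50 for each of the nine cancer types.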

[2] = tested on: Panel breast (Carcinoma cell lines); assay: Antiproliferative activity against human Panel breast (6 Carcinoma cell lines) assessed as reduction in mean cell growth; type: functional; procedure, shortened: as §1
HCT-15 [3] = assay: Antiproliferative activity against human HCT-15 cells assessed as reduction in cell growth; type: functional; procedure, shortened: as §1
HOP-92 [4] = assay: Antiproliferative activity against human HOP-92 cells assessed as reduction in cell growth; type: functional; procedure, shortened: as §1
SK-MEL-5 [5] = assay: Cytotoxicity against human SK-MEL-5 cells; type: functional
Procedure, shortened: (§2)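 Run in the US NCI 58-cell-line screen covering nine cancer types (leukemia, NSCLC, colon, CNS, melanoma, ovarian, renal, prostate, breast). Five-dose mode gave GI50, TGI and LC50 values for each cell line. In the single-dose pre-screen, % inhibition was taken as 100 minus growth percentage.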

K562 [6] = assay: Antiproliferative activity against human K562 cells assessed as reduction in cell growth; type: functional; procedure, shortened: as §1
SNB-75 [7] = assay: Antiproliferative activity against human SNB-75 cells assessed as total growth inhibition; type: functional; procedure, shortened: as §1
PC-3 [8] = assay: Antiproliferative activity against human PC-3 cells assessed as total growth inhibition; type: functional; procedure, shortened: as §1
SK-MEL-5 [9] = assay: Antiproliferative activity against human SK-MEL-5 cells assessed as total growth inhibition; type: functional; procedure, shortened: as §1
MDA-MB-468 [10] = assay: Antiproliferative activity against human MDA-MB-468 cells assessed as total growth inhibition; type: functional; procedure, shortened: as §1
[11] = target: Mitogen-activated protein kinase 14 (Homo sapiens) (UniProt Q16539); assay: Inhibition of MAPK14 (p38 alpha) (unknown origin) at 10 uM using […] as substrate incubated for 40 mins in presence of [gamma33P]ATP by scintillation counting based hotspot kinase assay relative to control
Mitogen-activated protein kinase 14 (Homo sapiens), sequence (Q16539 whole entry): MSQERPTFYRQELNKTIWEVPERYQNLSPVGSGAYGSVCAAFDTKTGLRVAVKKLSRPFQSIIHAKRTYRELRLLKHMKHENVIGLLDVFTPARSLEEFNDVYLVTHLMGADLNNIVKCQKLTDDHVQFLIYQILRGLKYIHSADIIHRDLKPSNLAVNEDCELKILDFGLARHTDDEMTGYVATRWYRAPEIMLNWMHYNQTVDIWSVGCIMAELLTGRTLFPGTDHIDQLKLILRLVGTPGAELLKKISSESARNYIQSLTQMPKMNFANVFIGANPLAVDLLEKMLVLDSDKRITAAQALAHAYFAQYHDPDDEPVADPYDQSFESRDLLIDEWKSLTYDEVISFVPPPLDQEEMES

HOP-92 [12] = assay: Cytotoxicity against human HOP-92 cells; type: functional; procedure, shortened: as §2
COLO 205 [13] = assay: Antiproliferative activity against human COLO 205 cells assessed as reduction in cell growth; type: functional; procedure, shortened: as §1
[14] = tested on: Serine/threonine-protein kinase B-raf (Homo sapiens), P15056 [V600E]; assay: Inhibition of B-RAF V600E mutant (unknown origin) at 10 uM using […] as substrate incubated for 40 mins in presence of [gamma33P]ATP by scintillation counting based hotspot kinase assay relative to control
Serine/threonine-protein kinase B-raf (Homo sapiens), P15056 [V600E], sequence (P15056 whole entry V600E): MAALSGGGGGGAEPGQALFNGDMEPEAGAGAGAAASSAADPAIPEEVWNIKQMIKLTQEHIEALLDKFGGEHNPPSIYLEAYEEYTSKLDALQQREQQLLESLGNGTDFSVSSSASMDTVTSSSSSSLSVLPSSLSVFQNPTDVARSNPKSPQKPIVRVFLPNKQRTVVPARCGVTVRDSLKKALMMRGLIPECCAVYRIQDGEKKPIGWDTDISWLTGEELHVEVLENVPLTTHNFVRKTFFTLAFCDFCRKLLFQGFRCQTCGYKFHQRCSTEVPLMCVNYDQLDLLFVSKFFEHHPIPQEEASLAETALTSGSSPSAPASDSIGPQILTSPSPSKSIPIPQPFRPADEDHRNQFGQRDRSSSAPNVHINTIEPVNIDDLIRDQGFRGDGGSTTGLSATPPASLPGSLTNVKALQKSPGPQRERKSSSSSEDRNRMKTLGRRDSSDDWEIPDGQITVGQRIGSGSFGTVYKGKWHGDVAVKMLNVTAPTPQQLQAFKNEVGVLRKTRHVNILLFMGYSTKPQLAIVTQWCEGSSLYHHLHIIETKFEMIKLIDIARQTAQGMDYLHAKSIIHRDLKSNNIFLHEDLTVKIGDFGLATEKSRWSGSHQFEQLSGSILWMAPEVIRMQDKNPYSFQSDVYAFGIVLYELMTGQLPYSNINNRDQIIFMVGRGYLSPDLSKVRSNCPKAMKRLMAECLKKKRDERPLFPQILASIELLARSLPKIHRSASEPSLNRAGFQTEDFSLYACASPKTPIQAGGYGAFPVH

COLO 205 [15] = assay: Antiproliferative activity against human COLO 205 cells assessed as total growth inhibition; type: functional; procedure, shortened: as §1
[16] = tested on: Panel CNS (Carcinoma cell lines); assay: Antiproliferative activity against human Panel CNS (6 Carcinoma cell lines) assessed as reduction in mean cell growth; type: functional; procedure, shortened: as §1
[17] = target: Epidermal growth factor receptor (Homo sapiens) (UniProt P00533); assay: Inhibition of EGFR (unknown origin) at 10 uM using […] as substrate incubated for 40 mins in presence of [gamma33P]ATP by scintillation counting based hotspot kinase assay relative to control
Epidermal growth factor receptor (Homo sapiens), sequence (P00533 whole entry): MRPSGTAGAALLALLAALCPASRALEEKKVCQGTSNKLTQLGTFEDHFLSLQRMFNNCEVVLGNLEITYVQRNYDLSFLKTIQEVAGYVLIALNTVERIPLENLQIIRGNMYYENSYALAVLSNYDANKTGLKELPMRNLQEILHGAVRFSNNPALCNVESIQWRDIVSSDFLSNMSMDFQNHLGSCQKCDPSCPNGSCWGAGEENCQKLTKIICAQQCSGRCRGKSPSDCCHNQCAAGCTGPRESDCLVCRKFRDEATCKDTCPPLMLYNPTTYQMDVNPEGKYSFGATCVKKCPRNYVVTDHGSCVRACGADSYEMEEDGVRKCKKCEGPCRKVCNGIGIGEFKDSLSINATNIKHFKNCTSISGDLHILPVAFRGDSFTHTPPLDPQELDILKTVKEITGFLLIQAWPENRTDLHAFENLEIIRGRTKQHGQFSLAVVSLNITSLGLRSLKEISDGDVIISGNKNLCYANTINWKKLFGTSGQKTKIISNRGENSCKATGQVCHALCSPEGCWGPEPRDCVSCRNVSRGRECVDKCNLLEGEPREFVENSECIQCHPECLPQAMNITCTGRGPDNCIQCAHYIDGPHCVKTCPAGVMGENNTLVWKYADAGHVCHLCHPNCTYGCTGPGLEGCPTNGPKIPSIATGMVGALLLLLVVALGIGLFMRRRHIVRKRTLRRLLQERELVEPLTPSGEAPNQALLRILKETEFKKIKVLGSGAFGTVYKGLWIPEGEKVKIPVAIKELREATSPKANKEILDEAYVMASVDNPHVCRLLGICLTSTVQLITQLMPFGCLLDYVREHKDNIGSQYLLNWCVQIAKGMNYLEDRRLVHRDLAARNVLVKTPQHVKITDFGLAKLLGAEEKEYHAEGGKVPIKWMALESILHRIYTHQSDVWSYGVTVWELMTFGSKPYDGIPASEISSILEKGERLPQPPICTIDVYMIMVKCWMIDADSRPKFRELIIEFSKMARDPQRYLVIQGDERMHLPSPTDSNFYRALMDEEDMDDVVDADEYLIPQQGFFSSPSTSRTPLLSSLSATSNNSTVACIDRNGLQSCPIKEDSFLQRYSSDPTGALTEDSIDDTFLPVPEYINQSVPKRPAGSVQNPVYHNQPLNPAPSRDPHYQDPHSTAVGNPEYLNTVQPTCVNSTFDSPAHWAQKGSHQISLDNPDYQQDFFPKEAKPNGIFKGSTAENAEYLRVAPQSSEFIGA

RXF 393 [18] = assay: Antiproliferative activity against human RXF 393 cells assessed as total growth inhibition; type: functional; procedure, shortened: as §1
SNB-75 [19] = assay: Antiproliferative activity against human SNB-75 cells assessed as reduction in cell growth; type: functional; procedure, shortened: as §1
[20] = tested on: Panel leukemia (Carcinoma cell lines); assay: Antiproliferative activity against human Panel leukemia (5 Carcinoma cell lines) assessed as reduction in mean cell growth; type: functional; procedure, shortened: as §1
SK-MEL-5 [21] = assay: Antiproliferative activity against human SK-MEL-5 cells assessed as reduction in cell growth; type: functional; procedure, shortened: as §1
PC-3 [22] = assay: Antiproliferative activity against human PC-3 cells assessed as reduction in cell growth; type: functional; procedure, shortened: as §1
[23] = target: RAF proto-oncogene serine/threonine-protein kinase (Homo sapiens, UniProt P04049); assay: Inhibition of RAF1 (unknown origin) at 10 uM using […] as substrate incubated for 40 mins in presence of [gamma33P]ATP by scintillation counting based hotspot kinase assay relative to control
RAF proto-oncogene serine/threonine-protein kinase, sequence (P04049 whole entry): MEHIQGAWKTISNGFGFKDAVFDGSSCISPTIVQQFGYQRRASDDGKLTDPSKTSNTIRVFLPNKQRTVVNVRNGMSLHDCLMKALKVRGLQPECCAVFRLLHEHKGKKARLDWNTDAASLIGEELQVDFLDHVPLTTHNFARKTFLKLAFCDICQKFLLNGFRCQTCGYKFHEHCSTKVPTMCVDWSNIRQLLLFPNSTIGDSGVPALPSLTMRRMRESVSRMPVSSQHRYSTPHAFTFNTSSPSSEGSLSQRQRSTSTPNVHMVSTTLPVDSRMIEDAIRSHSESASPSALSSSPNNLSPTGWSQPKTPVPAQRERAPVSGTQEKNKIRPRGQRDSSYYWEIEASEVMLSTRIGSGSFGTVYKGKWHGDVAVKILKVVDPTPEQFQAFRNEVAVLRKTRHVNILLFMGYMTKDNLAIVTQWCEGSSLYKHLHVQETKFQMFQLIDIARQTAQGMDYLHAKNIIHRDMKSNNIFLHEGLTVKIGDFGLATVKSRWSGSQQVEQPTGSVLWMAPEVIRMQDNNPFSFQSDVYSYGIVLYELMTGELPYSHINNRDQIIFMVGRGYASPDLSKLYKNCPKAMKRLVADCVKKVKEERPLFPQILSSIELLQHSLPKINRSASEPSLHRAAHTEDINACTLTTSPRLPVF

K562 [24] = assay: Cytotoxicity against human k562 cells; type: functional; conditions: read-out: LC50 (the source's name); procedure, shortened: as §2
L132 = assay: Cytotoxicity against human L132 cells assessed as reduction in cell growth at 31.3 to 100 uM relative to control; type: toxicity, cell-based; parameters: scale not given: the % may be the effect or the level left; conditions: l132, 100 µM, dose 31.3-100 µM
[25] = target: Tyrosine-protein kinase ABL1 (Homo sapiens) (UniProt P00519); assay: Inhibition of ABL (unknown origin) at 10 uM using […] as substrate incubated for 40 mins in presence of [gamma33P]ATP by scintillation counting based hotspot kinase assay relative to control
Tyrosine-protein kinase ABL1 (Homo sapiens), sequence (P00519 whole entry): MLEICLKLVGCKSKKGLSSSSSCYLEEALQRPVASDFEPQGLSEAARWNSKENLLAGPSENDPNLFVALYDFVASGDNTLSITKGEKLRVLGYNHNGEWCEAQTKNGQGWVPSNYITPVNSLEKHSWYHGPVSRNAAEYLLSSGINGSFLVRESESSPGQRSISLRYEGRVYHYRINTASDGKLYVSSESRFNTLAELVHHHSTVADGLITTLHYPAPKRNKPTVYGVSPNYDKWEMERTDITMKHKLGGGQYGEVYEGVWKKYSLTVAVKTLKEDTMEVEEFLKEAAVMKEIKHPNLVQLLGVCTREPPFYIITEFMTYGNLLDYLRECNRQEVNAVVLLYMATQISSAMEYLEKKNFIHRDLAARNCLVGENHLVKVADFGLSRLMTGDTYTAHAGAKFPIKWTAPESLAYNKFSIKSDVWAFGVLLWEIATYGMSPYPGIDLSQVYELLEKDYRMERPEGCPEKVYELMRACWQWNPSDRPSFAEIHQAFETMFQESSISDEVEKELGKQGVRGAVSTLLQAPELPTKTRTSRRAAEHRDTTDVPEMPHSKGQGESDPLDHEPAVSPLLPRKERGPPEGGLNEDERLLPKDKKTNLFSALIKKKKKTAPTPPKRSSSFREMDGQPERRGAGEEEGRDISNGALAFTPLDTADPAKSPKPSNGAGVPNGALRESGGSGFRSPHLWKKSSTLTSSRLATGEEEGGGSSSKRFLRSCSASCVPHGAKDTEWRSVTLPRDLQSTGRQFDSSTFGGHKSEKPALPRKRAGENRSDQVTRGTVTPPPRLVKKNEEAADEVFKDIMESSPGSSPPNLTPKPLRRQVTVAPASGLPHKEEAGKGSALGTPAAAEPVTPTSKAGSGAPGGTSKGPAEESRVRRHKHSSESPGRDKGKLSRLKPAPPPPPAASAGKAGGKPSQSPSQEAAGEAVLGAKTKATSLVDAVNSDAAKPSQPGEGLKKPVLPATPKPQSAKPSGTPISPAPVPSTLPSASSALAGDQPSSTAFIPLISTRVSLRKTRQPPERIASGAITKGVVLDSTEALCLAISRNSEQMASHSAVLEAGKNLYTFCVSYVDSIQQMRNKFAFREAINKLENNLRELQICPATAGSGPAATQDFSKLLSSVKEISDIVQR

[26] = tested on: Panel ovarian (Carcinoma cell lines); assay: Antiproliferative activity against human Panel ovarian (7 Carcinoma cell lines) assessed as reduction in mean cell growth; type: functional; procedure, shortened: as §1
COLO 205 [27] = assay: Cytotoxicity against human COLO 205 cells; type: functional; procedure, shortened: as §2
HOP-92 [28] = assay: Antiproliferative activity against human HOP-92 cells assessed as total growth inhibition; type: functional; procedure, shortened: as §1
[29] = tested on: Panel melanoma (Carcinoma cell lines); assay: Antiproliferative activity against human Panel melanoma (9 Carcinoma cell lines) assessed as reduction in mean cell growth; type: functional; procedure, shortened: as §1
[30] = tested on: Panel colon (Carcinoma cell lines); assay: Antiproliferative activity against human Panel colon (7 Carcinoma cell lines) assessed as reduction in mean cell growth; type: functional; procedure, shortened: as §1
[31] = tested on: Panel renal (Carcinoma cell lines); assay: Antiproliferative activity against human Panel renal (8 Carcinoma cell lines) assessed as reduction in mean cell growth; type: functional; procedure, shortened: as §1
MDA-MB-468 [32] = assay: Antiproliferative activity against human MDA-MB-468 cells assessed as reduction in cell growth; type: functional; procedure, shortened: as §1
HCT-15 [33] = assay: Antiproliferative activity against human HCT-15 cells assessed as total growth inhibition; type: functional; procedure, shortened: as §1
Homo sapiens = organism: Homo sapiens; assay: Inhibition of ABL […] mutant (unknown origin) at 10 uM using […] as substrate incubated for 40 mins in presence of [gamma33P]ATP by scintillation counting based hotspot kinase assay relative to control
RXF 393 [34] = assay: Antiproliferative activity against human RXF 393 cells assessed as reduction in cell growth; type: functional; procedure, shortened: as §1
[35] = target: Serine/threonine-protein kinase B-raf (Homo sapiens) (UniProt P15056); assay: Inhibition of B-RAF (unknown origin) at 10 uM using […] as substrate incubated for 40 mins in presence of [gamma33P]ATP by scintillation counting based hotspot kinase assay relative to control
Serine/threonine-protein kinase B-raf (Homo sapiens), sequence (P15056 whole entry): as the sequence (P15056 whole entry V600E) above, with E600V counted along it

[36] = Antiproliferative activity against human Panel NCI-58 (58 Carcinoma cell lines) assessed as reduction in mean cell growth at 10 uM; type: functional; parameters: scale not given: the % may be the effect or the level left
Procedure, shortened: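 NCI 58-cell-line screen covering leukemia, NSCLC, colon, CNS, melanoma, ovarian, renal, prostate and breast lines. Compounds given once at […] (micromolar per the line). Percent inhibition taken as 100 minus growth percent. Panel line reports the mean over all 58 lines.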

NCI/ADR-RES [37] = assay: Cytotoxicity against human NCI/ADR-RES cells; type: functional; procedure, shortened: as §2
MDA-MB-468 [38] = assay: Cytotoxicity against human MDA-MB-468 cells; type: functional; conditions: read-out: LC50 (the source's name); procedure, shortened: as §2
PC-3 [39] = assay: Cytotoxicity against human PC-3 cells; type: functional; procedure, shortened: as §2
SNB-75 [40] = assay: Cytotoxicity against human SNB-75 cells; type: functional; conditions: read-out: LC50 (the source's name); procedure, shortened: as §2
NCI/ADR-RES [41] = assay: Antiproliferative activity against human NCI/ADR-RES cells assessed as reduction in cell growth; type: functional; procedure, shortened: as §1
[42] = Antiproliferative activity against human Panel non-small cell lung cancer (8 Carcinoma cell lines) assessed as reduction in mean cell growth; type: functional; conditions: Non-small cell lung cancer cell line; procedure, shortened: as §1
RXF 393 [43] = assay: Cytotoxicity against human RXF 393 cells; type: functional; procedure, shortened: as §2
HCT-15 [44] = assay: Cytotoxicity against human HCT-15 cells; type: functional; conditions: read-out: LC50 (the source's name); procedure, shortened: as §2
NCI/ADR-RES [45] = assay: Antiproliferative activity against human NCI/ADR-RES cells assessed as total growth inhibition; type: functional; procedure, shortened: as §1
[46] = tested on: Panel prostate (Carcinoma cell lines); assay: Antiproliferative activity against human Panel prostate (2 Carcinoma cell lines) assessed as reduction in mean cell growth; type: functional; procedure, shortened: as §1

O=C(NCCCNc1cc(-c2cn(-c3ccccc3)nc2-c2cccc(O)c2)ccn1)c1ccc(F)cc1
TGI (K562 [1]): 4.83 µM
GI50 [2]: 1.89 µM
GI50 (HCT-15 [3]): 1.77 µM
GI50 (HOP-92 [4]): 2.13 µM
LC50 (SK-MEL-5 [5]): 5.72 µM
GI50 (K562 [6]): 1.93 µM
TGI (SNB-75 [7]): 12.5 µM
TGI (PC-3 [8]): 5.24 µM
TGI (SK-MEL-5 [9]): 3.15 µM
TGI (MDA-MB-468 [10]): 3.43 µM
inhibition [11]: 66.6%
LC50 (HOP-92 [12]): 7.38 µM
GI50 (COLO 205 [13]): 1.6 µM
inhibition [14]: 40.1%
TGI (COLO 205 [15]): 3.78 µM
GI50 [16]: 3.29 µM
inhibition [17]: 15.7%
TGI (RXF 393 [18]): 3.03 µM
GI50 (SNB-75 [19]): 5.19 µM
GI50 [20]: 1.98 µM
GI50 (SK-MEL-5 [21]): 1.61 µM
GI50 (PC-3 [22]): 2.81 µM
inhibition [23]: 36.4%
CC50 (K562 [24]): 100 µM
Activity (L132): 50%
inhibition [25]: 16.1%
GI50 [26]: 3.46 µM
LC50 (lethal concentration 50%) (COLO 205 [27]): 7.6 µM
TGI (HOP-92 [28]): 3.28 µM
GI50 [29]: 1.91 µM
GI50 [30]: 2.16 µM
GI50 [31]: 2.84 µM
GI50 (MDA-MB-468 [32]): 1.59 µM
TGI (HCT-15 [33]): 3.71 µM
inhibition (Homo sapiens): 14.6%
GI50 (RXF 393 [34]): 1.63 µM
inhibition [35]: 22.5%
Activity [36]: >80%
LC50 (NCI/ADR-RES [37]): 29.7 µM
CC50 (MDA-MB-468 [38]): 6.92 µM
LC50 (PC-3 [39]): 44.3 µM
CC50 (SNB-75 [40]): 74 µM
GI50 (NCI/ADR-RES [41]): 2.2 µM
GI50 [42]: 3.12 µM
LC50 (RXF 393 [43]): 5.99 µM
CC50 (HCT-15 [44]): 8.09 µM
TGI (NCI/ADR-RES [45]): 5.82 µM
GI50 [46]: 3.72 µM
